Laboratory results reported in ChEMBL document CHEMBL1165950, “Design and synthesis of new potent anticancer pyrazoles with high FLT3 kinase inhibitory selectivity” (Bioorg Med Chem, 2010).

Assays:
Format in all cases: functional
[1] = test system: ACHN; assay: Cytotoxicity against human ACHN cells assessed as cell growth at 0.001 uM after 48 hrs by sulforhodamine B assay; settings: read-out: Activity
In short: (§1)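 NCI-60 five-dose screen. Cells were grown in RPMI 1640 with 5% FBS and 2 mM L-glutamine, plated at 5000–40,000 cells/well and preincubated for 24 h. Time-zero plates were TCA-fixed. DMSO-solubilized drug was added at five concentrations (10-fold or ½-log serial dilutions) for 48 h at 37 °C, 5% CO2. Cells were TCA-fixed, stained with 0.4% SRB and read at 515 nm. Percent growth used time-zero, control and test absorbances.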

[2] = test system: A498; assay: Cytotoxicity against human A498 cells assessed as cell growth at 0.01 uM after 48 hrs by sulforhodamine B assay; settings: A498, 48 h, read-out: Activity; in short: as §1
[3] = test system: HT-29; assay: Cytotoxicity against human HT-29 cells assessed as cell growth at 10 uM after 48 hrs by sulforhodamine B assay; settings: HT-29, 48 h, read-out: Activity
[4] = test system: Malme-3M; assay: Cytotoxicity against human MALME-3M cells assessed as cell growth at 0.01 uM after 48 hrs by sulforhodamine B assay; settings: read-out: Activity
[5] = test system: M14; assay: Cytotoxicity against human M14 cells assessed as cell growth at 10 uM after 48 hrs by sulforhodamine B assay; settings: M14, 48 h, read-out: Activity
[6] = test system: SN12C; assay: Cytotoxicity against human SN12C cells assessed as cell growth at 0.001 uM after 48 hrs by sulforhodamine B assay; settings: read-out: Activity
[7] = test system: PC-3; assay: Cytotoxicity against human PC3 cells assessed as cell growth at 0.01 uM after 48 hrs by sulforhodamine B assay; settings: PC-3, 48 h, read-out: Activity
[8] = test system: U-251; assay: Growth inhibition of human U251 cells after 48 hrs by sulforhodamine B assay; settings: U-251, 48 h; for CC50: read-out: LC50 (the source's name)
In short: (§2)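 NCI 60-cell screen, five-dose mode. Cells grown in RPMI 1640 with 5% FBS and 2 mM L-glutamine and plated at 5000-40,000 cells/well according to doubling time. After 24 h preincubation, a Tz plate was TCA-fixed. Five concentrations (10-fold or 1/2 log dilutions) were applied for 48 h at 37 °C. SRB staining read at 515 nm. IC50 taken from [(Ti-Tz)/(C-Tz)]×100 = 50.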

[9] = test system: SF-539; assay: Cytotoxicity against human SF539 cells assessed as cell growth at 10 uM; settings: read-out: Activity
In short: (§3)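 NCI-60 screen: cells grown in RPMI 1640 with 5% FBS and 2 mM L-glutamine, plated at 5000–40,000 cells/well according to doubling time, and preincubated 24 h at 37 °C, 5% CO2. The single 10 µM dose (DMSO stock) was added, then incubated 48 h. Cells were TCA-fixed and stained with 0.4% SRB, read at 515 nm, and growth % calculated against time-zero and control plates.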

[10] = test system: DU-145; assay: Cytotoxicity against human DU145 cells assessed as cell growth at 100 nM after 48 hrs by sulforhodamine B assay; settings: DU-145, 48 h, read-out: Activity
[11] = test system: NCI-H322M; assay: Cytotoxicity against human NCI-H322M cells assessed as cell growth at 0.001 uM after 48 hrs by sulforhodamine B assay; settings: read-out: Activity
[12] = test system: NCI-H322M; assay: Cytotoxicity against human NCI-H322M cells assessed as cell growth at 0.01 uM after 48 hrs by sulforhodamine B assay; settings: read-out: Activity
[13] = test system: SNB-19; assay: Cytotoxicity against human SNB19 cells assessed as cell growth at 0.01 uM after 48 hrs by sulforhodamine B assay; settings: SNB-19, 48 h, read-out: Activity
[14] = test system: UACC-62; assay: Cytotoxicity against human UACC62 cells assessed as cell growth at 10 uM; settings: read-out: Activity; in short: as §3
[15] = test system: HCT-116; assay: Cytotoxicity against human HCT116 cells assessed as cell growth at 0.001 uM after 48 hrs by sulforhodamine B assay; settings: HCT-116, 48 h, read-out: Activity
[16] = Cytotoxicity against human […] cells assessed as cell growth at 0.001 uM after 48 hrs by sulforhodamine B assay; settings: read-out: Activity
[17] = test system: Malme-3M; assay: Cytotoxicity against human MALME-3M cells assessed as cell growth at 100 nM after 48 hrs by sulforhodamine B assay; settings: read-out: Activity
[18] = test system: EKVX; assay: Cytotoxicity against human EKVX cells assessed as cell growth at 10 uM; settings: read-out: Activity
In short: (§4)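 Single-dose NCI-60 screen at 10 µM. Cells were grown in RPMI 1640 with 5% FBS and 2 mM L-glutamine, then treated for 48 h at 37 °C. Protein was measured by SRB staining with absorbance at 515 nm. Percentage growth was recorded, and inhibition percentage was calculated as 100 minus growth percentage.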

[19] = test system: A498; assay: Cytotoxicity against human A498 cells assessed as cell growth at 100 nM after 48 hrs by sulforhodamine B assay; settings: A498, 48 h, read-out: Activity; in short: as §1
[20] = Cytotoxicity against human Hs 578T cells assessed as cell growth at 0.001 uM after 48 hrs by sulforhodamine B assay; settings: read-out: Activity
[21] = test system: 786-0; assay: Cytotoxicity against human 786-0 cells assessed as cell growth at 0.001 uM after 48 hrs by sulforhodamine B assay; settings: 786-0, 48 h, read-out: Activity; in short: as §1
[22] = test system: SK-OV-3; assay: Growth inhibition of human SKOV3 cells after 48 hrs by sulforhodamine B assay; settings: SK-OV-3, 48 h; for CC50: read-out: LC50 (the source's name); in short: as §2
[23] = test system: EKVX; assay: Cytotoxicity against human EKVX cells assessed as cell growth at 10 uM after 48 hrs by sulforhodamine B assay; settings: read-out: Activity
[24] = test system: HT-29; assay: Cytotoxicity against human HT-29 cells assessed as cell growth at 100 nM after 48 hrs by sulforhodamine B assay; settings: HT-29, 48 h, read-out: Activity
[25] = test system: COLO 205; assay: Cytotoxicity against human COLO205 cells assessed as cell growth at 0.001 uM after 48 hrs by sulforhodamine B assay; settings: COLO 205, 48 h, read-out: Activity; in short: as §1
[26] = test system: HT-29; assay: Cytotoxicity against human HT-29 cells assessed as cell growth at 1 uM after 48 hrs by sulforhodamine B assay; settings: HT-29, 48 h, read-out: Activity
[27] = test system: 786-0; assay: Cytotoxicity against human 786-0 cells assessed as cell growth at 10 uM; settings: read-out: Activity; in short: as §4
[28] = test system: SR; assay: Cytotoxicity against human SR cells assessed as cell growth at 10 uM; settings: read-out: Activity; in short: as §3
[29] = Cytotoxicity against human Hs 578T cells assessed as cell growth at 10 uM after 48 hrs by sulforhodamine B assay; settings: read-out: Activity
[30] = test system: SNB-19; assay: Cytotoxicity against human SNB19 cells assessed as cell growth at 1 uM after 48 hrs by sulforhodamine B assay; settings: SNB-19, 48 h, read-out: Activity
[31] = test system: T47D; assay: Cytotoxicity against human T47D cells assessed as cell growth at 10 uM; settings: read-out: Activity; in short: as §3
[32] = test system: K562; assay: Cytotoxicity against human K562 cells assessed as cell growth at 0.001 uM after 48 hrs by sulforhodamine B assay; settings: K562, 48 h, read-out: Activity
[33] = test system: NCI-H460; assay: Cytotoxicity against human NCI-H460 cells assessed as cell growth at 0.001 uM after 48 hrs by sulforhodamine B assay; settings: NCI-H460, 48 h, read-out: Activity
[34] = test system: NCI-H23; assay: Cytotoxicity against human NCI-H23 cells assessed as cell growth at 10 uM; settings: read-out: Activity; in short: as §3
[35] = test system: SNB-19; assay: Cytotoxicity against human SNB19 cells assessed as cell growth at 10 uM; settings: read-out: Activity; in short: as §3

SMILES | growth at 0.001 µM [1] [%] | growth at 0.01 µM [2] [%] | growth at 10 µM [3] [%] | growth at 0.01 µM [4] [%] | growth at 10 µM [5] [%] | growth at 0.001 µM [6] [%] | growth at 0.01 µM [7] [%] | GI50 [8] [µM] | TGI [8] [µM] | CC50 [8] [µM] | growth at 10 µM [9] [%] | growth at 0.1 µM [10] [%] | growth at 0.001 µM [11] [%] | growth at 0.01 µM [12] [%] | growth at 0.01 µM [13] [%] | growth at 10 µM [14] [%] | growth at 0.001 µM [15] [%] | growth at 0.001 µM [16] [%] | growth at 0.1 µM [17] [%] | growth at 10 µM [18] [%] | other results
Cc1cc(O)cc(-c2nn(CC#N)cc2-c2ccnc(-c3ccc(Oc4ccccc4)cc3)c2)c1 | 98 | 78 | -89 | 77 | -94 | 94 | 86 | 1.61 | 2.99 | 5.56 | 75.5 | 86 | 94 | 89 | 100 | 68.1 | 95 | 97 | 93 | 44.9 | growth at 0.1 µM [19]: 84%; growth at 0.001 µM [20]: 103%; growth at 0.001 µM [21]: 98%; GI50 [22]: 1.2 µM; TGI [22]: 24.4 µM; CC50 [22]: 49.6 µM; growth at 10 µM [23]: -41%; growth at 0.1 µM [24]: 91%; growth at 0.001 µM [25]: 107%; growth at 1 µM [26]: -65%; growth at 10 µM [27]: 58.1%; growth at 10 µM [28]: 32.4%; growth at 10 µM [29]: -49%; growth at 1 µM [30]: 55%; growth at 10 µM [31]: 14.2%; growth at 0.001 µM [32]: 63%; growth at 0.001 µM [33]: 100%; growth at 10 µM [34]: 42.6%; growth at 10 µM [35]: 72.8%
COc1cc(C)cc(-c2nn(CC#N)cc2-c2ccc(-c3cccc(C(C)=O)c3)nc2)c1 | 93 | 60 | -11 | 85 | -43 | 92 | 88 | 3.17 | 13.5 | > 100 | 5.94 | 87 | 94 | 91 | 102 | 27.2 | 101 | 100 | 66 | 51.6 | growth at 0.1 µM [19]: 53%; growth at 0.001 µM [20]: 84%; growth at 0.001 µM [21]: 97%; GI50 [22]: 3.13 µM; TGI [22]: 9.1 µM; CC50 [22]: > 100 µM; growth at 10 µM [23]: -10%; growth at 0.1 µM [24]: 99%; growth at 0.001 µM [25]: 103%; growth at 1 µM [26]: 4%; growth at 10 µM [27]: 18%; growth at 10 µM [28]: 18.4%; growth at 10 µM [29]: -57%; growth at 1 µM [30]: 39%; growth at 10 µM [31]: 11.6%; growth at 0.001 µM [32]: 82%; growth at 0.001 µM [33]: 104%; growth at 10 µM [34]: 25.1%; growth at 10 µM [35]: 27.8%
